In ChEMBL document CHEMBL2086280, “Structure and bioactivity of steroidal saponins isolated from the roots of Chamaelirium luteum (false unicorn)” (J Nat Prod, 2012):
Converted amounts (≈) assume the structure as drawn.

Key:
NFF = assay: Cytotoxicity against human NFF cells after 6 days by SRB assay; type: cell-based; conditions: 144 h
Summary of the method: (§1)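 Seeded at 3000−5000 cells/well and exposed for 6 days to compounds diluted from 10 mg/mL DMSO stocks. The top final concentration was 50 μg/mL, carrying 0.5% DMSO final. Cells were ethanol-fixed and stained with sulforhodamine, with absorbance read at 540 nm against untreated controls. IC50 was interpolated from plots of percent control absorbance versus dose.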

HeLa = assay: Cytotoxicity against human HeLa cells after 6 days by SRB assay; type: functional, cell-based; conditions: 144 h; summary of the method: as §1
MM96L = assay: Cytotoxicity against human MM96L cells after 6 days by SRB assay; type: functional, cell-based; conditions: 144 h; summary of the method: as §1
MCF7 = assay: Cytotoxicity against human MCF7 cells after 6 days by SRB assay; type: functional, cell-based; conditions: MCF7, 144 h; summary of the method: as §1
K562 = assay: Cytotoxicity against human K562 cells after 6 days by MTS assay; conditions: K562, 144 h
HT-29 = assay: Cytotoxicity against human HT-29 cells after 6 days by SRB assay; type: functional, cell-based; conditions: HT-29, 144 h; summary of the method: as §1

SMILES | IC50 (NFF) [µg/mL] | IC50 (HeLa) [µg/mL] | IC50 (MM96L) [µg/mL] | IC50 (MCF7) [µg/mL] | IC50 (K562) [µg/mL] | IC50 (HT-29) [µg/mL]
CC(=O)O[C@H]1CC[C@@]2(C)C(=CC[C@H]3[C@@H]4C[C@H](OC(C)=O)[C@H]([C@H](C)C(=O)CC[C@@H](C)CO)[C@@]4(C)CC[C@@H]32)C1 | 2 (≈ 3.87 µM) | 2.8 (≈ 5.42 µM) | 1 (≈ 1.94 µM) | 0.8 (≈ 1.55 µM) | 1.7 (≈ 3.29 µM) | 0.8 (≈ 1.55 µM)
CC(C)[C@H](O)[C@H](O)C[C@@H](C)[C@H]1[C@@H](O)C[C@H]2[C@@H]3CC(=O)[C@H]4C[C@@H](O)CC[C@]4(C)[C@H]3CC[C@]12C | 17 (≈ 37.7 µM) | 15 (≈ 33.3 µM) | 4.5 (≈ 9.99 µM) | 15 (≈ 33.3 µM) | 5 (≈ 11.1 µM) | 13 (≈ 28.8 µM)
CC(C)[C@H](O)[C@H](O)C[C@@H](C)[C@H]1[C@@H](O)C[C@H]2[C@@H]3C[C@@H](O)[C@H]4C[C@@H](O)CC[C@]4(C)[C@H]3CC[C@]12C | 22 (≈ 48.6 µM) | 12 (≈ 26.5 µM) | 8.5 (≈ 18.8 µM) | 13 (≈ 28.7 µM) | 7 (≈ 15.5 µM) | 11 (≈ 24.3 µM)
CC(C)[C@@H]1OC(C)(C)O[C@@H]1C[C@@H](C)[C@H]1[C@@H](O)C[C@H]2[C@@H]3C[C@@H](O)[C@H]4C[C@@H](O)CC[C@]4(C)[C@H]3CC[C@]12C | 10 (≈ 20.3 µM) | 4.3 (≈ 8.73 µM) | 5 (≈ 10.1 µM) | 5 (≈ 10.1 µM) | 8.5 (≈ 17.3 µM) | 3.5 (≈ 7.1 µM)
CC(=O)OC[C@H](C)CC[C@H](OC(C)=O)[C@@H](C)[C@H]1[C@@H](OC(C)=O)C[C@H]2[C@@H]3CC=C4C[C@@H](OC(C)=O)CC[C@]4(C)[C@H]3CC[C@]12C | 12 (≈ 19.9 µM) | 16 (≈ 26.5 µM) | 3.5 (≈ 5.81 µM) | 11 (≈ 18.2 µM) | 4.5 (≈ 7.47 µM) | 4.5 (≈ 7.47 µM)
CC(=O)OC[C@H](C)CC[C@@H](OC(C)=O)[C@@H](C)[C@H]1[C@@H](OC(C)=O)C[C@H]2[C@@H]3CC=C4C[C@@H](OC(C)=O)CC[C@]4(C)[C@H]3CC[C@]12C | 13 (≈ 21.6 µM) | 13 (≈ 21.6 µM) | 4.5 (≈ 7.47 µM) | 7.5 (≈ 12.4 µM) | 8.5 (≈ 14.1 µM) | 6.5 (≈ 10.8 µM)
C[C@@H](CO)CC[C@@H](O)[C@@H](C)[C@H]1[C@@H](O)C[C@H]2[C@@H]3CC=C4C[C@@H](O)CC[C@]4(C)[C@H]3CC[C@]12C | > 50 | > 50 | > 50 | > 50 | > 50 | > 50
CC(C)[C@H](O)[C@H](O)C[C@@H](C)[C@H]1[C@@H](O)C[C@H]2[C@@H]3CC(=O)[C@H]4C[C@@H](O[C@@H]5O[C@H](CO[C@@H]6O[C@H](CO)[C@@H](O)[C@H](O)[C@H]6O)[C@@H](O)[C@H](O)[C@H]5O)CC[C@]4(C)[C@H]3CC[C@]12C | > 50 | > 50 | > 50 | > 50 | > 50 | > 50
CC(C)[C@H](O[C@@H]1O[C@H](C)[C@H](O)[C@H](O)[C@H]1O)[C@H](O)C[C@@H](C)[C@H]1[C@@H](O)C[C@H]2[C@@H]3CC(=O)[C@H]4C[C@@H](O[C@@H]5O[C@H](CO[C@@H]6O[C@H](CO)[C@@H](O)[C@H](O)[C@H]6O)[C@@H](O)[C@H](O)[C@H]5O)CC[C@]4(C)[C@H]3CC[C@]12C | > 50 | > 50 | > 50 | > 50 | > 50 | > 50
CC(C)[C@H](O)[C@H](O)C[C@@H](C)[C@H]1[C@@H](O[C@@H]2O[C@H](CO)[C@@H](O)[C@H](O)[C@H]2O)C[C@H]2[C@@H]3CC(=O)[C@H]4C[C@@H](O[C@@H]5O[C@H](CO[C@@H]6O[C@H](CO)[C@@H](O)[C@H](O)[C@H]6O)[C@@H](O)[C@H](O)[C@H]5O)CC[C@]4(C)[C@H]3CC[C@]12C | > 50 | > 50 | > 50 | > 50 | > 50 | > 50
C[C@@H](CO)CC[C@H](O)[C@@H](C)[C@H]1[C@@H](O)C[C@H]2[C@@H]3CC=C4C[C@@H](O)CC[C@]4(C)[C@H]3CC[C@]12C | > 50 | > 50 | > 50 | > 50 | > 50 | > 50
CC(C)[C@H](O)[C@H](O)C[C@@H](C)[C@H]1[C@@H](O)C[C@H]2[C@@H]3C[C@@H](O)[C@H]4C[C@@H](O[C@@H]5O[C@H](CO[C@@H]6O[C@H](CO)[C@@H](O)[C@H](O)[C@H]6O)[C@@H](O)[C@H](O)[C@H]5O)CC[C@]4(C)[C@H]3CC[C@]12C [CHAMAELIROSIDE A] | > 50 | > 50 | > 50 | > 50 | > 50 | > 50
CC(C)[C@H](O[C@@H]1O[C@H](C)[C@H](O)[C@H](O)[C@H]1O)[C@H](O)C[C@@H](C)[C@H]1[C@@H](O)C[C@H]2[C@@H]3C[C@@H](O)[C@H]4C[C@@H](O[C@@H]5O[C@H](CO[C@@H]6O[C@H](CO)[C@@H](O)[C@H](O)[C@H]6O)[C@@H](O)[C@H](O)[C@H]5O)CC[C@]4(C)[C@H]3CC[C@]12C [CHAMAELIROSIDE B] | > 50 | > 50 | > 50 | > 50 | > 50 | > 50
CC(=O)O[C@@H]1[C@H](O)[C@@H](O)[C@H](O[C@@H](C(C)C)[C@H](O)C[C@@H](C)[C@H]2[C@@H](O)C[C@H]3[C@@H]4C[C@@H](O)[C@H]5C[C@@H](O[C@@H]6O[C@H](CO[C@@H]7O[C@H](CO)[C@@H](O)[C@H](O)[C@H]7O)[C@@H](O)[C@H](O)[C@H]6O)CC[C@]5(C)[C@H]4CC[C@]23C)O[C@@H]1C [CHAMAELIROSIDE C] | > 50 | > 50 | > 50 | > 50 | > 50 | > 50
CC(C)[C@H](O)[C@H](O)C[C@@H](C)[C@H]1[C@@H](O[C@@H]2O[C@H](CO)[C@@H](O)[C@H](O)[C@H]2O)C[C@H]2[C@@H]3C[C@@H](O)[C@H]4C[C@@H](O[C@@H]5O[C@H](CO[C@@H]6O[C@H](CO)[C@@H](O)[C@H](O)[C@H]6O)[C@@H](O)[C@H](O)[C@H]5O)CC[C@]4(C)[C@H]3CC[C@]12C [CHAMAELIROSIDE E] | > 50 | > 50 | > 50 | > 50 | > 50 | > 50
C[C@@H]1CC[C@@]2(OC1)O[C@H]1C[C@H]3[C@@H]4CC=C5C[C@@H](O)CC[C@]5(C)[C@H]4CC[C@]3(C)[C@H]1[C@@H]2C [DISOGENIN] | > 50 | > 50 | > 50 | > 50 | > 50 | > 50
C[C@@H](CO)CC[C@H](O)[C@@H](C)[C@H]1[C@@H](O)C[C@H]2[C@@H]3CC=C4C[C@@H](O)CC[C@]4(C)[C@H]3[C@H](O)C[C@]12C [HELOGENIN] | > 50 | > 50 | > 50 | > 50 | > 50 | > 50
C[C@H](CC[C@H](O)[C@@H](C)[C@H]1[C@@H](O)C[C@H]2[C@@H]3CC=C4C[C@@H](O[C@@H]5O[C@H](CO)[C@@H](O)[C@H](O)[C@H]5O)CC[C@]4(C)[C@H]3[C@H](O)C[C@]12C)CO[C@@H]1O[C@H](CO)[C@@H](O)[C@H](O)[C@H]1O [HELOSIDE A] | > 50 | > 50 | > 50 | > 50 | > 50 | > 50
